Measured values reported in PMC5006643 (EBioMedicine, 2016).
Where no end group is shown, it is not given here. [ ]: non-standard residue; d: D form. sY = N[C@@H](Cc1ccc(OS(=O)(=O)O)cc1)C(=O)O

What was measured:
HIV-1 BaL = assay: Acute HIV-1 infection assay in primary human CD4+ T cells; type: cell-based; details: dose-response; for inhibition of HIV-1 BaL infection: cell-free acute infection of primary human CD4+ T cells
In short: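 Peptides were stocked at 10 mg/mL in NH4OH and stored frozen. Cell-free infection of primary human CD4+ T cells used CCR5-tropic HIV-1 BaL. Test peptides were titrated for dose-response, and non-sulfated homologous peptides and a scrambled sulfated control peptide were run in parallel. Cell viability was assessed in a separate assay.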

[1] = system: binding of BG505 SOSIP.664 trimer to human CCR5; type: cell-based, HIV-1; details: Cf2Th/syn-CCR5 canine thymocytes, flow cytometry, dose-response
In short: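 Cf2Th/syn-CCR5 cells were harvested at ~80% confluency with enzyme-free dissociation buffer. His-tagged BG505 SOSIP.664 trimer was preincubated with 2-domain sCD4 for 1 h at 4 °C, treated with test compound across a dose range, then bound to cells for 1 h at 4 °C. After washes, bound trimer was detected with PE anti-His antibody (1 h, 4 °C). Cells were fixed in 2% PFA and analysed by flow cytometry. Anti-CCR5 mAb 2D6 confirmed specificity.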

[2] = system: panel of 12 HIV-1 strains; assay: Infection of CD4+ T cells by a panel of 12 HIV-1 strains; type: cell-based; details: 50 μM
In short: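 Cell-free infection of purified primary human CD4+ T cells, with each test compound at 50 μM. The panel had eight minimally passaged primary isolates (92US714, 92HT599, 07USLR, 07USPC, 07USSG, subtype B; 97ZA009, 98IN017, subtype C; 93BR019, subtype F) and four laboratory-expanded subtype B strains (BaL, JR-FL, ADA, IIIB). Both CCR5-tropic and CXCR4-using phenotypes were included.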

[3] = system: recombinant gp120 (strain BaL); assay: SPR of monomeric gp120 binding to immobilized V2 peptide; design: species or system HIV-1; details: peptide immobilized on CM5, gp120 BaL pre-complexed with CD4-M48U
In short: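 The sulfated V2 test peptide was immobilized on a CM5 chip. Recombinant monomeric gp120 BaL (25–400 nM) was preincubated with a 2-fold molar excess of CD4-M48U […]. It was injected for 2 min at 25 μL/min in HBS with 3 mM EDTA and 0.005% Tween-20, followed by 2 min dissociation. Surfaces were regenerated with 4.5 M MgCl2.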

[4] = system: soluble, stabilized gp140 trimer (BG505-SOSIP.664); assay: SPR of soluble gp140 trimer binding to immobilized V2 peptide; design: species or system HIV-1; details: SOSIP trimer 12.5-200 nM, absence of the CD4 mimic
In short: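 The sulfated V2 test peptide was immobilized on a CM5 surface. Unliganded BG505 SOSIP.664 trimer (12.5–200 nM; produced in 293FS cells, lectin-affinity and size-exclusion purified) was injected for 2 min at 25 μL/min in HBS with 3 mM EDTA and 0.005% Tween-20, followed by 2 min dissociation. Regeneration used a brief 4.5 M MgCl2 pulse.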

[5] = system: sCD4:gp120 complex (gp120 BaL); assay: NMR trNOESY interaction and competition with gp120/sCD4; type: binding, HIV-1; details: 2D NOESY, 0.8 mM peptide
In short: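 The tyrosine-sulfated V2 peptide was 15N-labelled at Ala/Ile/Leu/Phe/Val, at 800 μM (0.8 mM). It was incubated 1 h on ice with 20 μM sCD4, 20 μM recombinant gp120 BaL, or both. Samples were exchanged into 20 mM sodium phosphate pH 6.8, 50 mM NaCl, 0.02% azide, 10% D2O. NOESY was run at 30 °C, 600 MHz, with mixing times 100/250/400 ms. For competition, 0.4 mM peptide was used with 0, 0.8 or 1.6 mM unlabelled sulfated CCR5 N-terminal peptide.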

DPVLEF[sY]KID[sY]IELAVQK [pSCR-Tys, reference compound]
inhibition of HIV-1 BaL infection (HIV-1 BaL): did not show significant inhibitory activity | inhibition of binding of sCD4-activated BG505 SOSIP.664 trimer to CCR5 [1]: limited effects

KKQKVHALF[sY]KLDIVPIK [pV2αΕ-Tys]
relative potency over the strain panel ([2]; compared to pV2α-Tys): generally lower potency compared to pV2α-Tys | number of resistant HIV-1 strains of 12 ([2]; purified CD4+ T cells): 3

KVQKE[sY]ALF[sY]ELDIVPID [pV2α-Tys]
ka [3]: 48300 M⁻¹ s⁻¹ | binding of soluble gp140 trimer to immobilized peptide [4]: unable to bind | trNOE signals (binding) with sCD4:gp120 complex ([5]; 20 μM sCD4:gp120, 30 °C): appearance of numerous NOE crosspeaks | trNOE signals (binding) with gp120 alone ([5]; gp120 alone): small number of weak trNOE crosspeaks | trNOE signals (binding) with sCD4 alone ([5]; sCD4 alone): no pV2α-Tys trNOEs signals were observed | inhibition of HIV-1 BaL infection (HIV-1 BaL): potently inhibited infection | inhibition of binding of sCD4-activated BG505 SOSIP.664 trimer to CCR5 [1]: reduced CCR5 binding of the trimer in a dose-dependent fashion

MDYQVSSPI[sY]DIN[sY]YTSEPSQK [pCCR5-Tys, reference compound]
inhibition of HIV-1 BaL infection (HIV-1 BaL): dose-dependent HIV-1 inhibition | inhibition of binding of sCD4-activated BG505 SOSIP.664 trimer to CCR5 [1]: Dose-dependent inhibitory effect | activity against CCR5-tropic isolates ([2]; purified CD4+ T cells): restricted activity against CCR5-tropic isolates | activity against CXCR4-using (R5X4 and X4) isolates ([2]; purified CD4+ T cells): inactive

Tys173: pV2α version bearing a single sulfated tyrosine at position 173 (KVQKE[sY]ALFYELDIVPID)
inhibition of HIV-1 BaL infection (HIV-1 BaL): exhibited antiviral activity

Tys177: pV2α version bearing a single sulfated tyrosine at position 177 (KVQKEYALF[sY]ELDIVPID)
inhibition of HIV-1 BaL infection (HIV-1 BaL): exhibited antiviral activity | relative potency in inhibition of HIV-1 BaL infection (HIV-1 BaL; primary CD4+ T cells, singly vs doubly sulfated peptides): more potent than Tys173
